Test results reported in ChEMBL document CHEMBL1137445, “Bioassay-guided fractionation of pterocarpans from roots of Harpalyce brasiliana Benth” (Bioorg Med Chem, 2007).
Converted amounts (≈) assume the structure as drawn.

Key:
Lytechinus variegatus [1] = assay: Antimitotic activity against Lytechinus variegatus at tertiary cleavage stage of egg development; type: functional, tissue-based
Procedure, shortened: (§1)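 Eggs were fertilized with diluted sperm in filtered seawater, and fertilization was confirmed by elevation of the vitellin membrane. Compounds were added 5 min after fertilization over a 0.1–100 range. Incubation was at room temperature. Aliquots were fixed in equal-volume 10% formaldehyde at first cleavage, third cleavage and blastula. 100 eggs were scored per concentration for % normal development. IC50 and 95% CI came from nonlinear regression of 3 independent experiments.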

HL-60 = assay: Cytotoxicity against human HL60 cells by MTT assay; type: functional, cell-based
Procedure, shortened: (§2)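 Cell lines were from NCI. Viability was read by MTT reduction to formazan. IC50 and 95% confidence interval came from nonlinear regression of three independent experiments.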

MDA-MB-435 = assay: Cytotoxicity against human MDA-MB-435 cells by MTT assay; type: functional, cell-based; procedure, shortened: as §2
Lytechinus variegatus [2] = assay: Antimitotic activity against Lytechinus variegatus at blastulae stage of egg development; type: functional, tissue-based; conditions: Blastula stage; procedure, shortened: as §1
Lytechinus variegatus [3] = assay: Antimitotic activity against Lytechinus variegatus at primary cleavage stage of egg development; type: functional, tissue-based; procedure, shortened: as §1
HCT-8 (human) = assay: Cytotoxicity against human HCT-8 cells by MTT assay

Row | IC50 (Lytechinus variegatus [1]) [µg/mL] | IC50 (Lytechinus variegatus [2]) [µg/mL] | IC50 (Lytechinus variegatus [3]) [µg/mL] | Structure (SMILES) | IC50 (HL-60) [µg/mL] | IC50 (MDA-MB-435) [µg/mL] | IC50 (HCT-8 (human)) [µg/mL]
1 | 4.8 (≈ 13.6 µM) | 3.3 (≈ 9.36 µM) | 15.2 (≈ 43.1 µM) | CC(C)=CCc1c(O)ccc2c1OCC1c3cc4c(cc3OC21)OCO4 (stereo unspecified) | 3.1 (≈ 8.8 µM) | 4.9 (≈ 13.9 µM) | 8.5 (≈ 24.1 µM)
2 | 0.52 (≈ 1.41 µM) | 0.43 (≈ 1.17 µM) | 1.5 (≈ 4.07 µM) | C/C(=C\Cc1c(O)ccc2c1OCC1c3cc4c(cc3OC21)OCO4)CO (stereo unspecified) | 16.2 (≈ 44 µM) | > 25 | 8.8 (≈ 23.9 µM)
3 | 2.1 (≈ 5.67 µM) | 1.7 (≈ 4.59 µM) | 5.18 (≈ 14 µM) | CC(CO)CCc1cc2c(cc1O)OCC1c3cc4c(cc3OC21)OCO4 (stereo unspecified) | > 25 | 16.9 (≈ 45.6 µM) | 10.8 (≈ 29.2 µM)
4 | 0.34 (≈ 0.626 µM) | 0.54 (≈ 0.994 µM) | 6.28 (≈ 11.6 µM) | COc1cccc2c1C(=O)c1c(O)c3c(c(O)c1C2=O)C[C@@](O)(C(=O)CO)C[C@@H]3O[C@H]1C[C@H](N)[C@H](O)[C@H](C)O1 [DOXORUBICIN] | 0.02 (≈ 0.0368 µM) | […] | 0.01 (≈ 0.0184 µM)
5 | 0.4 (≈ 1.14 µM) | 0.2 (≈ 0.571 µM) | 1.1 (≈ 3.14 µM) | CC1(C)C=Cc2c(ccc3c2OCC2c4cc5c(cc4OC32)OCO5)O1 (stereo unspecified) [LEIOCARPIN] | 5.5 (≈ 15.7 µM) | 13.7 (≈ 39.1 µM) | 6.9 (≈ 19.7 µM)
6 | 4.3 (≈ 15.1 µM) | 4.6 (≈ 16.2 µM) | 6.5 (≈ 22.9 µM) | Oc1ccc2c(c1)OC[C@H]1c3cc4c(cc3O[C@@H]21)OCO4 [MAACKIAIN] | 17.9 (≈ 63 µM) | 11.5 (≈ 40.5 µM) | > 25
